Laboratory results as given in ChEMBL document CHEMBL4334465, “SAR Studies on Aromatic Acylhydrazone-Based Inhibitors of Fungal Sphingolipid Synthesis as Next-Generation Antifungal Agents” (J Med Chem, 2019).
≈ marks a conversion by molar mass, not a printed value. Calls of active or inactive are those of the source. The rule behind the calls is not given here.

Key:
Candida parapsilosis [1] = assay: Antifungal activity against Candida parapsilosis assessed as FICI in presence of itraconazole; assay type: functional
Summary of the method: (§1)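 Checkerboard combination scored by fractional inhibitory concentration index. Acylhydrazone serially diluted 16 to 0.015 μg/mL (11 dilutions). Partner drug in seven dilutions: fluconazole 12 to 0.19 μg/mL, amphotericin B 5 to 0.078 μg/mL, caspofungin, itraconazole or voriconazole 8 to 0.007 μg/mL.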

Candida parapsilosis [2] = assay: Antifungal activity against Candida parapsilosis assessed as FICI in presence of voriconazole; assay type: functional; summary of the method: as §1
A549 = assay: Cytotoxicity against human A549 cells after 24 to 48 hrs by MTT assay; assay type: functional; conditions: read-out: LD50 (the source's name)
Summary of the method: (§2)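 A549 and HepG2 kept in DMEM with 10% FBS and 1% pen-strep. At passage 7, seeded at 10⁵ cells/well and allowed to adhere 14 h. Compound added at 0.03–128 μg/mL, untreated wells as controls. Incubation 37°C, 5% CO₂ for 24 or 48 h. MTT (5 mg/mL in PBS) added for 4 h, formazan dissolved in DMSO, OD570.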

Cryptococcus neoformans [3] = assay: Antifungal activity against Cryptococcus neoformans H99 assessed as FICI in presence of voriconazole; assay type: functional, var grubii H99; summary of the method: as §1
[Candida] auris [4] = Antifungal activity against Candida auris assessed as FICI in presence of itraconazole; assay type: functional, Candidozyma auris; summary of the method: as §1
Candida parapsilosis [5] = assay: Antifungal activity against Candida parapsilosis measured after 24 to 72 hrs; assay type: functional; conditions: Lodderomyces parapsilosis
Summary of the method: (§3)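 Modified CLSI broth microdilution with inoculum per M27A3. Compounds were serially diluted 32 to 0.03 μg/mL. Media: C. neoformans in HEPES-buffered YNB without amino acids (pH 7.0, 2% glucose); Candida strains in YNB without ammonium sulfate or amino acids plus 1% asparagine (pH 7.0, 2% glucose); A. fumigatus in RPMI (pH 7.0, 2% glucose).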

Pichia kudriavzevii [6] = assay: Antifungal activity against Candida krusei 6258 assessed as FICI in presence of fluconazole; assay type: functional; summary of the method: as §1
Cryptococcus neoformans [7] = assay: Antifungal activity against Cryptococcus neoformans H99 measured after 24 to 72 hrs; assay type: functional; conditions: var grubii H99; summary of the method: as §3
Candida albicans [8] = assay: Antifungal activity against Candida albicans assessed as FICI in presence of caspofungin; assay type: functional; summary of the method: as §1
Cryptococcus neoformans [9] = assay: Fungicidal activity against Cryptococcus neoformans H99 measured up to 96 hrs by time-kill assay; assay type: functional, organism-based; conditions: var grubii H99
Summary of the method: (§4)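 Overnight C. neoformans washed in PBS and resuspended in HEPES-buffered YNB, pH 7.4. 2 × 10⁴ cells exposed to a range of drug concentrations in 10 mL with 0.5% DMSO final, at 37°C, 5% CO₂, shaking at 200 rpm. Aliquots sampled over 96 h, diluted and plated on YPD; CFU counted after 48 h at 30°C.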

Candida parapsilosis [10] = assay: Antifungal activity against Candida parapsilosis assessed as FICI in presence of caspofungin; assay type: functional; summary of the method: as §1
Candida albicans [11] = assay: Antifungal activity against Candida albicans assessed as FICI in presence of fluconazole; assay type: functional; summary of the method: as §1
Candida albicans [12] = assay: Antifungal activity against Candida albicans assessed as FICI in presence of itraconazole; assay type: functional; summary of the method: as §1
Candida albicans [13] = assay: Antifungal activity against Candida albicans measured after 24 to 72 hrs; assay type: functional; summary of the method: as §3
Pichia kudriavzevii [14] = assay: Antifungal activity against Candida krusei 6258 assessed as FICI in presence of caspofungin; assay type: functional; summary of the method: as §1
Pichia kudriavzevii [15] = assay: Antifungal activity against Candida krusei measured after 24 to 72 hrs; assay type: functional
Summary of the method: (§5)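 MIC by modified CLSI broth microdilution. Candida strains grown in YNB without ammonium sulfate or amino acids with 1% asparagine, pH 7.0, 2% glucose. Inoculum per CLSI M27A3. Compound serially diluted 32 to 0.03 μg/mL. Incubation 37°C, 5% CO₂, 24–72 h, then OD450. MIC80 taken as the lowest concentration giving 80% growth inhibition versus untreated control.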

Pichia kudriavzevii [16] = assay: Antifungal activity against Candida krusei 6258 assessed as FICI in presence of itraconazole; assay type: functional; summary of the method: as §1
Pichia kudriavzevii [17] = assay: Antifungal activity against fluconazole-resistant Candida krusei assessed as FICI in presence of itraconazole; assay type: functional
Summary of the method: (§6)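 Checkerboard in 96-well plate. Test compound diluted 16 to 0.015 μg/mL (11 dilutions) against the partner drug in seven dilutions: fluconazole 12 to 0.19 μg/mL, caspofungin, itraconazole or voriconazole 8 to 0.007 μg/mL. Fractional inhibitory concentration index (FICI) calculated from the combinations.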

Pichia kudriavzevii [18] = assay: Antifungal activity against Candida krusei 6258 assessed as FICI in presence of voriconazole; assay type: functional; summary of the method: as §1
Candida parapsilosis [19] = assay: Antifungal activity against Candida parapsilosis assessed as FICI in presence of fluconazole; assay type: functional; summary of the method: as §1
Cryptococcus neoformans [20] = assay: Antifungal activity against Cryptococcus neoformans H99 assessed as FICI in presence of itraconazole; assay type: functional, var grubii H99; summary of the method: as §1
Pichia kudriavzevii [21] = assay: Antifungal activity against fluconazole-resistant Candida krusei assessed as FICI in presence of voriconazole; assay type: functional; summary of the method: as §6
[Candida] auris [22] = Antifungal activity against Candida auris assessed as FICI in presence of voriconazole; assay type: functional, Candidozyma auris; summary of the method: as §1
[Candida] auris [23] = Antifungal activity against Candida auris assessed as FICI in presence of fluconazole; assay type: functional, Candidozyma auris; summary of the method: as §1
Candida albicans [24] = assay: Antifungal activity against Candida albicans assessed as FICI in presence of voriconazole; assay type: functional; summary of the method: as §1
Cryptococcus neoformans [25] = assay: Antifungal activity against Cryptococcus neoformans H99 assessed as FICI in presence of fluconazole; assay type: functional, var grubii H99; summary of the method: as §1
Aspergillus fumigatus [26] = assay: Antifungal activity against Aspergillus fumigatus measured after 24 to 72 hrs; assay type: functional; summary of the method: as §3
Aspergillus fumigatus [27] = assay: Antifungal activity against Aspergillus fumigatus assessed as FICI in presence of itraconazole; assay type: functional; summary of the method: as §1
Pichia kudriavzevii [28] = assay: Antifungal activity against fluconazole-resistant Candida krusei assessed as FICI in presence of caspofungin; assay type: functional; summary of the method: as §6
Aspergillus fumigatus [29] = assay: Antifungal activity against Aspergillus fumigatus assessed as FICI in presence of fluconazole; assay type: functional; summary of the method: as §1
[30] = Selectivity index, ratio of LD50 for human HepG2 cells to MIC80 for Cryptococcus neoformans H99; assay type: toxicity; conditions: read-out: Selectivity Index
Summary of the method: (§7)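 SI = LD₅₀/MIC₈₀. Cytotoxicity: A549 or HepG2 cells (DMEM, 10% FBS, passage 7, 10⁵ cells/well) adhered 14 h, then exposed to 0.03–128 μg/mL for 24 or 48 h at 37°C, 5% CO₂; MTT 4 h, formazan dissolved in DMSO, read at 570 nm. MIC₈₀ against C. neoformans from broth microdilution in HEPES-buffered YNB, pH 7.0.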

Aspergillus fumigatus [31] = assay: Antifungal activity against Aspergillus fumigatus assessed as FICI in presence of voriconazole; assay type: functional; summary of the method: as §1
[32] = Selectivity index, ratio of LD50 for human A549 cells to MIC80 for Cryptococcus neoformans H99; assay type: toxicity; conditions: read-out: Selectivity Index; summary of the method: as §7
Pichia kudriavzevii [33] = assay: Antifungal activity against multi-drug resistant Candida krusei measured after 24 to 72 hrs; assay type: functional; summary of the method: as §5
Cryptococcus neoformans [34] = assay: Antifungal activity against Cryptococcus neoformans H99 assessed as FICI in presence of amphotericin B; assay type: functional, var grubii H99; summary of the method: as §1
Cryptococcus neoformans [35] = assay: Fungicidal activity against Cryptococcus neoformans H99 measured after 6 hrs by time-kill assay; assay type: functional, var grubii H99; summary of the method: as §4
[Candida] auris [36] = Antifungal activity against Candida auris assessed as FICI in presence of caspofungin; assay type: functional, Candidozyma auris; summary of the method: as §1
HepG2 = assay: Cytotoxicity against human HepG2 cells after 24 to 48 hrs by MTT assay; assay type: functional; conditions: read-out: LD50 (the source's name); summary of the method: as §2
[Candida] auris [37] = Antifungal activity against Candida auris measured after 24 to 72 hrs; assay type: functional; conditions: Candidozyma auris; summary of the method: as §3
Cryptococcus neoformans [38] = assay: Antifungal activity against Cryptococcus neoformans H99 infected in CBA/J mouse assessed as increase in survival at 1.2 mg/kg, ip; assay type: functional, organism-based; conditions: var grubii H99

O=C(N/N=C/c1cc(Cl)cc(Cl)c1O)c1ccc(Br)c(Br)c1
fractional inhibitory concentration index (FICI) (Candida parapsilosis [1]): 1.25
fractional inhibitory concentration index (FICI) (Candida parapsilosis [2]): 1.5
CC50 (A549): 32 µg/mL (≈ 68.5 µM)
fractional inhibitory concentration index (FICI) (Cryptococcus neoformans [3]): 0.247
fractional inhibitory concentration index (FICI) ([Candida] auris [4]): 1.12
MIC80 (Candida parapsilosis [5]): 1 µg/mL (≈ 2.14 µM)
fractional inhibitory concentration index (FICI) (Pichia kudriavzevii [6]): 0.25
MIC80 (Cryptococcus neoformans [7]): 0.03 µg/mL (≈ 0.0642 µM)
fractional inhibitory concentration index (FICI) (Candida albicans [8]): 1
Activity (Cryptococcus neoformans [9]): Dose-dependent effect
fractional inhibitory concentration index (FICI) (Candida parapsilosis [10]): 0.501
fractional inhibitory concentration index (FICI) (Candida albicans [11]): 0.252
fractional inhibitory concentration index (FICI) (Candida albicans [12]): 0.091
MIC80 (Candida albicans [13]): 2 µg/mL (≈ 4.28 µM)
fractional inhibitory concentration index (FICI) (Pichia kudriavzevii [14]): 1.001
MIC80 (Pichia kudriavzevii [15]): 0.25 µg/mL (≈ 0.535 µM)
fractional inhibitory concentration index (FICI) (Pichia kudriavzevii [16]): 0.53
fractional inhibitory concentration index (FICI) (Pichia kudriavzevii [17]): 1.24
fractional inhibitory concentration index (FICI) (Pichia kudriavzevii [18]): 0.56
fractional inhibitory concentration index (FICI) (Candida parapsilosis [19]): 0.258
fractional inhibitory concentration index (FICI) (Cryptococcus neoformans [20]): 0.247
fractional inhibitory concentration index (FICI) (Pichia kudriavzevii [21]): 1.03
fractional inhibitory concentration index (FICI) ([Candida] auris [22]): 0.5
fractional inhibitory concentration index (FICI) ([Candida] auris [23]): 0.5
fractional inhibitory concentration index (FICI) (Candida albicans [24]): 0.077
fractional inhibitory concentration index (FICI) (Cryptococcus neoformans [25]): 0.237
MIC80 (Aspergillus fumigatus [26]): 8 µg/mL (≈ 17.1 µM)
fractional inhibitory concentration index (FICI) (Aspergillus fumigatus [27]): 1.008
fractional inhibitory concentration index (FICI) (Pichia kudriavzevii [28]): 1.004
fractional inhibitory concentration index (FICI) (Aspergillus fumigatus [29]): 2
selectivity ratio [30]: 1070
fractional inhibitory concentration index (FICI) (Aspergillus fumigatus [31]): 1.031
selectivity ratio [32]: 1070
MIC80 (Pichia kudriavzevii [33]): 0.25 µg/mL (≈ 0.535 µM)
fractional inhibitory concentration index (FICI) (Cryptococcus neoformans [34]): 0.247
MFC100 (Cryptococcus neoformans [35]): 1 µg/mL (≈ 2.14 µM)
fractional inhibitory concentration index (FICI) ([Candida] auris [36]): 0.5
CC50 (HepG2): 32 µg/mL (≈ 68.5 µM)
MIC80 ([Candida] auris [37]): 0.5 µg/mL (≈ 1.07 µM)

OC(Cn1cncn1)(Cn1cncn1)c1ccc(F)cc1F
Activity (Cryptococcus neoformans [38]): Active
